SENP7 inh = SENP7 protease inhibitors, primary screen, biochemical, luminescence, uHTS. Sentrin-specific protease 7 (Homo sapiens), Q9BQF6. recombinant SENP7, Z-RLRGG-aminoluciferin luminescence, 40 min. inhibition, % at 5 µM. 330,000 tested, 1.5% active. AID 434973, 2010;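 active = inhibition above about 50% at the single test dose, limit read from the data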;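 note: plate controls were DMSO with enzyme for no effect and no enzyme buffer wells for full effect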
SENP8 block-1 = SENP8 protease inhibitors, primary screen, biochemical, luminescence; purified SENP8, Z-RLRGG-aminoluciferin cleavage; AID 2540, 2010; 330,000 tested, 1.2% active; inhibition, % at 10 µM; in the data active = inhibition above about 50%
Target sequence (Q96LD8 whole entry, looked up): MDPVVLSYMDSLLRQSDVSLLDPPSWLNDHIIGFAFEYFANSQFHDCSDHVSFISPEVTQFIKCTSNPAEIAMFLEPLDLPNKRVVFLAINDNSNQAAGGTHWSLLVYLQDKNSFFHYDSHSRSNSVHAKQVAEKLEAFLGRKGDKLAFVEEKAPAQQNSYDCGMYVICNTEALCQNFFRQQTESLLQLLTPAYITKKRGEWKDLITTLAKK
SENP1 inh = human SENP1 catalytic domain inhibitors, primary screen, biochemical, FRET, uHTS. Sentrin-specific protease 1 (Homo sapiens), Q9P0U3. recombinant SENP1 catalytic domain, CyPet-SUMO1-YPet FRET cleavage. inhibition, % at 10 µM. 360,000 tested, 0.21% active. AID 624204, 2012;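 active = inhibition at least 30% at 10 µM, raw YFP signal under a set limit, fluorescence ratio 0.5 to 1.5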;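 note: 0% = enzyme with DMSO and 100% = no enzyme wells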
Target sequence (Q9P0U3 419-644 limits assumed): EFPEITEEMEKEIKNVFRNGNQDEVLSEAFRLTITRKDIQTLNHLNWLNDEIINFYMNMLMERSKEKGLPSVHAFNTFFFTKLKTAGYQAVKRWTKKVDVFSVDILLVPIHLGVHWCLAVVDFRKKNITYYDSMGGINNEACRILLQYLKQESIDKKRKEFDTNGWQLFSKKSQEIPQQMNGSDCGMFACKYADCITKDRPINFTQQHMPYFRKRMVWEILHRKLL
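Test system: hSENP1 catalytic domain, recombinant; Amount: 20 pM final SENP1 enzyme; Medium: Tris pH 8 buffer plus EDTA, NaCl, BME, BSA, NP40, catalase; Schedule: 50 min enzyme reaction, room temperature, light-protected; Technique: FRET fluorescence in CFP and YFP emission channels; Controls: no-enzyme wells low, DMSO-plus-enzyme wells high control.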
Platelet DG rel = inhibitors of platelet dense granule secretion, primary screen, cell-based, MLPCN, human platelets. human platelet-rich plasma, SFLLRN dense granule ATP release, luminescence. inhibition, %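 (compounds screened at 7.5 µM in platelet-rich plasma)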. 300,000 tested, 0.22% active. AID 1663, 2009;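 active = mean replicate score, as percent of positive control, at or above 50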
SENP8 block-2 = human SENP8 protease inhibitors, primary screen, biochemical, fluorescence, Nedd8 protein substrate, uHTS | inhibition, % at 20 µM | 360,000 tested, 0.64% active | recombinant SENP8 | Sentrin-specific protease 8 (Homo sapiens), Q96LD8 | AID 602440, 2012; in the data active = inhibition mostly above about 40%, no sharp cut-off; inactive = mostly below about 27%
SENP6 block = SENP6 protease inhibitors, primary screen, biochemical, luminescence, uHTS; Sentrin-specific protease 6 (Homo sapiens), Q9GZR1; Recombinant SENP6 catalytic domain, aminoluciferin luminescence; inhibition, % at 10 µM; 330,000 tested, 1.8% active;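 active = inhibition above about 50% at the single tested dose, limit read from the data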;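 note: plate controls were DMSO wells with enzyme for no effect and DMSO wells lacking enzyme for full effect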
SENP8 confirm = SENP8 protease inhibitors, retest, confirmation, biochemical, luminescence, single concentration. inhibition, % at 12.5 µM. shares compounds with SENP7 inh. 6,200 tested, 40% active. Recombinant SENP8, Z-RLRGG-aminoluciferin luminescence, 60 min;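 active = mean inhibition across replicates above about 50%, limit read from the data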
SENP6 conf = SENP6 protease inhibitors, confirmation, biochemical, luminescence, single concentration; shares compounds with SENP7 inh; recombinant SENP6, Z-RLRGG-aminoluciferin luminescence; 6,200 tested, 58% active; AID 488915, 2010; inhibition, % at 12.5 µM
SENP7 confirm = SENP7 protease inhibitors, retest, confirmation, biochemical, luminescence, single concentration; recombinant SENP7, Z-RLRGG-aminoluciferin luminescence, 40 min; shares compounds with SENP7 inh; inhibition, % at 12.5 µM; 6,200 tested, 69% active
Casp3 select = caspase-3 protease inhibitors, confirmation, selectivity assay for SENP inhibitor project, biochemical, single concentration | shares compounds with SENP7 inh | inhibition, % at 12.5 µM | 6,200 tested, 60% active | purified caspase-3, Z-DEVD-aminoluciferin luminescence, 60 min | AID 488918, 2010;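 active = mean inhibition above about 50%, limit read from the data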;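 note: plate controls were enzyme with DMSO for no effect and wells without caspase-3 for full effect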
Luc interf = luminescence interference (SENP counter-screen); Pre-incubated SENP8/Z-RLRGG-aminoluciferin, luciferase luminescence interference; shares compounds with SENP7 inh; AID 488919; 6,200 tested, 39% active; inhibition, % at 12.5 µM;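 active = mean inhibition above about 50% when retested at one dose, limit read from the data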;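 note: plate controls were DMSO wells with completed reaction for no effect and substrate without enzyme for full effect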
The depositor's hits bear a star; nt = no result given. This is a sample that favours compounds with a hit; in the whole collection about 2.6% have one here.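 Rule for the calls, unless noted: active = mean inhibition above about 50% in the one-dose retest (limit read from the data); inactive = the rest.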

SMILES	SENP7 inh	SENP8 block-1	SENP1 inh	Platelet DG rel	SENP8 block-2	SENP6 block	SENP8 confirm	SENP6 conf	SENP7 confirm	Casp3 select	Luc interf
CN(C)CCCN(C(=O)COc1ccccc1)c1nc2c(F)cccc2s1	61*	-1	2	-5	18	12	-29	-17	-7	-10	-12
O=C(Nc1ccccn1)c1cc2ccccc2cc1O	52*	75*	-27	-2	3	77*	6	33	50	38	3
c1ccc2c(c1)oc1c(Nc3ccc4c(c3)OCCO4)ncnc12	92*	85*	-22	4	-97	92*	22	79*	90*	60*	23
Cc1ccc(O)c(C(=O)c2cnn(-c3ccccc3)c2)c1	40	18	4	-11	20	53*	4	47	20	32	13
CN(C)c1c(F)cc(C(=O)NC(=O)NCc2cccnc2)cc1F	-3	11	0	-20	-18	1	nt	nt	nt	nt	nt
CCOC(=O)N1CCN(C(=O)C[C@@H]2C[C@@]3(C(=O)OC)CCCCC=C3N(Cc3ccco3)C2=O)CC1	nt	nt	3	nt	1	nt	nt	nt	nt	nt	nt
CC1=NN(C(N)=S)C(=O)C1N=Nc1c(C)cc(C)cc1C (centres undefined)	1	-8	4	1	26	16	nt	nt	nt	nt	nt
Cc1ccccc1OCc1nc2ccccc2n1C	72*	79*	2	-2	10	-5	45	80*	96*	86*	82*
C=CCCCCCCCC(=O)OC	-6	-1	2	-1	6	0	nt	nt	nt	nt	nt
O=C(Nc1nc2ccccc2s1)c1ccc([N+](=O)[O-])o1	60*	50*	-1	7	6	76*	-28	-20	-6	-6	-6
CC(=O)C1=C(O)CC(c2ccccc2)CC1=NCCc1c(C)[nH]c2ccccc12 (centres undefined)	2	0	4	20	4	-6	nt	nt	nt	nt	nt
O=C(C1CCCCC1)N1CCCc2ccccc21	1	3	-2	1	20	0	nt	nt	nt	nt	nt
Nn1c(Nc2ccccc2)nc2ccccc21	42	28	2	18	24	67*	51*	47	81*	73*	59*
CCOC(=O)c1c(-c2ccccc2)csc1NC(=O)/C(C#N)=C\c1ccc(O)c(OC)c1	nt	nt	-31	nt	-19	nt	nt	nt	nt	nt	nt
CC(=O)c1c(C)oc2ccc(OCc3ccccc3)cc12	33	34	-3	4	10	55*	31	29	68*	24	16
COC(=O)CCC(=O)N1CN2CN(C(=O)CCC(=O)OC)CC([N+](=O)[O-])(C2)C1	8	0	-3	-3	19	95*	-26	-21	-11	-11	-8

Source: PubChem
